Measurements reported in publication PMC2864424 (Current Chemical Genomics, 2010).
Where two headings read alike, the source gives them in different places.

Key:
OATP1B1 [1] = target: T1, OATP1B1 (Homo sapiens, UniProt Q9Y6L6); format: cell-based; settings: for preferential / selective inhibition of OATP1B1-mediated FMTX transport: compared with OATP1B3
T1 sequence (Q9Y6L6 1-691): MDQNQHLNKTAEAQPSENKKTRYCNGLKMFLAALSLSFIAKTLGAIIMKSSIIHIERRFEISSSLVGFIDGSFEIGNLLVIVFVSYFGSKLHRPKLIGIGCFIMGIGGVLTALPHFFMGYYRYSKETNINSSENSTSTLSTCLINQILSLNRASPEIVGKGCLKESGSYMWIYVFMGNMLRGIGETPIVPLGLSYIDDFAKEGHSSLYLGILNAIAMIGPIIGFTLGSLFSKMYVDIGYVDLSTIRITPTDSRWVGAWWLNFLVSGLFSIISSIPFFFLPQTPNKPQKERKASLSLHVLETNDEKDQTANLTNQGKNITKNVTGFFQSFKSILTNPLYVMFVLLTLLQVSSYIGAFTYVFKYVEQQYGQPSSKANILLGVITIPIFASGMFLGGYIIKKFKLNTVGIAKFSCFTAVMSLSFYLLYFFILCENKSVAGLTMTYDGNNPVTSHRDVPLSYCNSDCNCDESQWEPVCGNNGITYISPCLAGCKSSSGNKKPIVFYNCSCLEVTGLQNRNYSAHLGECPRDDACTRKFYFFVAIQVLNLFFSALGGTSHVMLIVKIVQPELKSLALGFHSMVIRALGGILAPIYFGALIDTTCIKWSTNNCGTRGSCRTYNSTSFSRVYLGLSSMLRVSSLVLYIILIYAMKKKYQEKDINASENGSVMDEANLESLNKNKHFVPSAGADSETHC

[2] = tested on: OATP1B1 and OATP1B3 (not distinguished); format: cell-based, human; settings: human, CHO cells stably expressing OATP1B1 or OATP1B3, pH 7.4, probe FMTX, 5 µM
OATP1B3 [3] = target: T2, OATP1B3 (Homo sapiens, UniProt Q9NPD5); format: cell-based
T2 sequence (Q9NPD5 1-702): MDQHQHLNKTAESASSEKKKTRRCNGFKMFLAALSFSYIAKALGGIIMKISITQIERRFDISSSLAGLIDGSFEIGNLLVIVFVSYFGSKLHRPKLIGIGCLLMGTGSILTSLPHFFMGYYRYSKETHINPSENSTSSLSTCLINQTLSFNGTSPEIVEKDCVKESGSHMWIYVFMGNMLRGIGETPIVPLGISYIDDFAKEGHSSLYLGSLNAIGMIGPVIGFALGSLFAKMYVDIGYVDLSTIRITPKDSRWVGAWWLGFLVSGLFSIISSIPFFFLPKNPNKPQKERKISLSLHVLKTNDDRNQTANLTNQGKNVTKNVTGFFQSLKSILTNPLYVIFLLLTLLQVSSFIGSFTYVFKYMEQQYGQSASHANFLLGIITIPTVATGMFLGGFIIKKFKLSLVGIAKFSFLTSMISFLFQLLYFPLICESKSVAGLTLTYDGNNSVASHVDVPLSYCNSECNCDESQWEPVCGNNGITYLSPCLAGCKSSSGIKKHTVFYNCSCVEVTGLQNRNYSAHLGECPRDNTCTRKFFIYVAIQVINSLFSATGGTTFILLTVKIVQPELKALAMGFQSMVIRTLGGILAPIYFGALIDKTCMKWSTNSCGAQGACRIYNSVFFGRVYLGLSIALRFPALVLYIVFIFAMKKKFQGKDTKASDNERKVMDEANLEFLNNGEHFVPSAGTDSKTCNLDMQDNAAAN
How it was run: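 Stably transfected CHO cells were grown at 37 °C, 5% CO2 in DMEM with 10% FBS, L-proline and 500 μg/ml G-418, passaged twice weekly and used up to passage 55. Cells were washed with 37 °C uptake buffer (pH 7.4) and incubated with fluorescent compound at 37 °C. Cells were then washed four times with ice-cold buffer and lysed in 1% Triton X-100. Fluorescence was read at 485/528 nm, with Vmax expressed per mg protein per min.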

OATP1B3 [4] = target: T2, OATP1B3; format: cell-based; settings: for preferential inhibition of OATP1B3-mediated FMTX transport: compared with OATP1B1
OATP2B1 = settings: cited from earlier work
OATP1B1 [5] = settings: read-out: Ki, inhibition of OATP1B1-mediated pitavastatin uptake; cited from earlier work
OATP1B1 [6] = target: T1, OATP1B1; format: cell-based; settings: 24-well plates
OATP1B1 and OATP1B3 = format: cell-based, human; settings: primary screen of FMTX uptake by OATP1B1 or OATP1B3
wild-type CHO cells = assay: FMTX uptake into wild-type CHO cells, 96-well plates; format: cell-based, Chinese Hamster; settings: 5 μM FMTX, 30 min, room temperature
How it was run: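 Cells were washed three times with room-temperature buffer and given 5 µM FMTX for 30 min at room temperature. They were then washed four times and lysed in 1% Triton X-100 in PBS. Fluorescence was read at ex 485/em 528 nm.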

OATP1B1 [7] = settings: read-out: Ki, inhibition of BSP transport, OATP1B1; cited from earlier work
OATP1B3 [8] = settings: read-out: IC50, inhibition of bosentan transport, OATP1B3; ref Treiber et al. 5; cited from earlier work
OATP1B1 [9] = settings: read-out: IC50, inhibition of Ro 48-5033 uptake, OATP1B1; ref Treiber et al. 5; cited from earlier work
OATP1B3 [10] = settings: read-out: Ki, inhibition of fexofenadine transport, OATP1B3; cited from earlier work
OATP1B3 [11] = settings: read-out: IC50, inhibition of Ro 48-5033 uptake, OATP1B3; ref Treiber et al. 5; cited from earlier work
OATP1B1 [12] = settings: read-out: IC50, inhibition of bosentan transport, OATP1B1; ref Treiber et al. 5; cited from earlier work
OATP1B3 [13] = settings: read-out: Ki, inhibition of BSP transport, OATP1B3; cited from earlier work
OATP1B1 [14] = settings: read-out: Ki, inhibition of fexofenadine transport, OATP1B1; cited from earlier work
[15] = substrate: O=C1OC2(c3ccc(O)cc3Oc3cc(O)ccc32)c2ccccc21; format: cell-based, human; settings: other: 37 °C, 2 min, 24-well plates, net uptake
[16] = 5 μM FMTX, 30 min, room temperature, 96-well plates
[17] = 5 μM FMTX, 30 min, room temperature, 96-well plates, no inhibitor

CC(C)C[C@H]1C(=O)N2CCC[C@H]2[C@]2(O)O[C@](NC(=O)[C@@H]3C=C4c5cccc6[nH]cc(c56)C[C@H]4N(C)C3)(C(C)C)C(=O)N12 [Ergocryptine]
preferential / selective inhibition of OATP1B1-mediated FMTX transport (OATP1B1 [1]): preferentially inhibited OATP1B1

O=c1[nH]c(=O)n([C@H]2C[C@H](O)[C@@H](CO)O2)cc1C(F)(F)F [Trifluridine]
IC50 at 30 min [2]: > 100 µM

Alexa Fluor® 488 methotrexate [AMTX]
substrate of OATP1B3 (OATP1B3 [3]; 1 µM, 30 min, 24-well plates): not transported

CC(=O)[C@H]1CC[C@H]2[C@@H]3CCC4=CC(=O)CC[C@]4(C)[C@H]3CC[C@]12C [progesterone]
EC50 (OATP1B3 [4]): 200 nM | effect on OATP1B3-mediated FMTX uptake (OATP1B3 [4]; [16]): stimulated | effect on OATP2B1-mediated estrone-3-sulfate uptake (OATP2B1): stimulate | IC50 (OATP1B1 [1]): 5.4 ± 1.9 µM | effect on OATP1B1-mediated FMTX uptake (OATP1B1 [1]; [16]): inhibited

CN(Cc1cnc2nc(N)nc(N)c2n1)c1ccc(C(=O)N[C@@H](CCC(=O)O)C(=O)O)cc1 [methotrexate]
inhibition at 30 min, 100 µM [2]: 30% | Ki (OATP1B1 [5]): > 300 µM

O=C1OC2(c3ccc(O)cc3Oc3cc(O)ccc32)c2ccccc21 [fluorescein]
transported by OATP1B1 (OATP1B1 [6]; 1 µM, 30 min): transported | Km at 2 min (OATP1B3 [3]; human, CHO cells stably expressing OATP1B3, pH 7.4): 82 ± 10 µM

CCN1C[C@]2(COC)[C@H](O)C[C@H](OC)[C@@]34[C@@H]5C[C@@]6(O)[C@H](OC(=O)c7ccccc7)[C@@H]5[C@@](OC(C)=O)([C@@H]([C@H](OC)[C@H]23)[C@@H]14)[C@@H](O)[C@@H]6OC [Aconitine]
IC50 at 30 min [2]: > 100 µM

O=C(O)c1cccnc1Nc1cccc(C(F)(F)F)c1 [Niflumic acid]
preferential / selective inhibition of OATP1B1-mediated FMTX transport (OATP1B1 [1]): preferentially inhibited OATP1B1

CC(C)(C)NC(=O)[C@@H]1C[C@@H]2CCCC[C@@H]2CN1C[C@@H](O)[C@H](Cc1ccccc1)NC(=O)[C@H](CC(N)=O)NC(=O)c1ccc2ccccc2n1 [saquinavir]
Prestwick library screening result (OATP1B1 and OATP1B3): strongest inhibitors

Cc1ncc([N+](=O)[O-])n1CCO [Metronidazole]
IC50 at 30 min [2]: > 100 µM

CCOC(=O)Nc1ccc2c(c1)N(C(=O)CCN1CCOCC1)c1ccccc1S2 [Moricizine]
preferential inhibition of OATP1B3-mediated FMTX transport (OATP1B3 [4]): preferentially inhibited OATP1B3

CCOc1cc(CC(=O)N[C@@H](CC(C)C)c2ccccc2N2CCCCC2)ccc1C(=O)O [Repaglinide]
preferential / selective inhibition of OATP1B1-mediated FMTX transport (OATP1B1 [1]): preferentially inhibited OATP1B1

fluorescein-methotrexate [FMTX]
typical uptake, OATP1B3-expressing cells (OATP1B3 [4]; [16]): 33,880 ± 3,645 fluorescent units | signal-to-basal ratio of uptake, OATP1B3 (OATP1B3 [4]; [17]): 7.7 | transported by OATP1B1 (OATP1B1 [6]; 1 µM, 30 min): transported | uptake signal, OATP1B1 (OATP1B1 [6]; 1 µM, 30 min, versus wild-type CHO): about 3 fold | Vmax, OATP1B1 (OATP1B1 [6]; 37 °C, 2 min): 961 ± 198 fluorescent units/mg protein * min | Km (OATP1B1 [6]; read-out: apparent Km, OATP1B1, 37 °C, 2 min, net uptake): 3.8 ± 0.7 µM | uptake signal, OATP1B3 (OATP1B3 [3]; 1 µM, 30 min, 24-well plates, versus wild-type CHO): about 4.5 fold | Vmax, OATP1B3 (OATP1B3 [3]; 37 °C, 2 min, 24-well plates): 4772 ± 709 fluorescent units/mg protein * min | fold higher transport efficiency of OATP1B3 than OATP1B1 (OATP1B3 [3]; Vmax/Km compared): 2–3 fold | Km (OATP1B3 [3]; read-out: apparent Km, OATP1B3, 37 °C, 2 min, 24-well plates, net uptake): 7.9 ± 2 µM | typical uptake, wild-type CHO cells (wild-type CHO cells): 4,400 ± 80 fluorescent units | typical uptake, OATP1B1-expressing cells (OATP1B1 [1]; [16]): 15,060 ± 1,540 fluorescent units | signal-to-basal ratio of uptake, OATP1B1 (OATP1B1 [1]; [17]): 3.4

Bromocryptine
preferential / selective inhibition of OATP1B1-mediated FMTX transport (OATP1B1 [1]): preferentially inhibited OATP1B1

C[C@H]1C[C@H]2[C@@H]3CCC4=CC(=O)C=C[C@]4(C)[C@@]3(Cl)[C@@H](O)C[C@]2(C)[C@@]1(O)C(=O)CO [Beclomethasone]
selectivity for OATP1B3 over OATP1B1 (OATP1B3 [4]; FMTX uptake IC50 values): about 5 fold | preferential inhibition of OATP1B3-mediated FMTX transport (OATP1B3 [4]): preferential inhibitors | preferential inhibition of OATP1B3-mediated FMTX transport (OATP1B3 [4]; listed as beclamethasone): preferentially inhibited OATP1B3

CCOC(=O)c1cncn1[C@H](C)c1ccccc1 [Etomidate]
IC50 at 30 min [2]: > 100 µM

CO[C@H]1/C=C/O[C@@]2(C)Oc3c(C)c(O)c4c(O)c(c(/C=N/N5CCN(C)CC5)c(O)c4c3C2=O)NC(=O)/C(C)=C\C=C\[C@H](C)[C@H](O)[C@@H](C)[C@@H](O)[C@@H](C)[C@H](OC(C)=O)[C@@H]1C [Rifampicin]
Ki (OATP1B1 [7]): 17 µM | Prestwick library screening result (OATP1B1 and OATP1B3): strongest inhibitors | IC50 at 30 min [2]: 1.3 to 1.5 µM | IC50 (OATP1B3 [8]): 1600 nM | IC50 (OATP1B1 [9]): ~50 µM | Ki (OATP1B3 [10]): 1500 nM | IC50 (OATP1B3 [11]): 800 nM | IC50 (OATP1B1 [12]): 3.2 µM | Ki (OATP1B3 [13]): 5 µM | Ki (OATP1B1 [14]): 500 nM

O=C(COc1ccc(Cl)cc1)N1CCN(Cc2ccc3c(c2)OCO3)CC1 [Fipexide]
preferential / selective inhibition of OATP1B1-mediated FMTX transport (OATP1B1 [1]): preferentially inhibited OATP1B1

B1: OATP1B1 (Homo sapiens) (protein)
chain: MDQNQHLNKTAEAQPSENKKTRYCNGLKMFLAALSLSFIAKTLGAIIMKSSIIHIERRFEISSSLVGFIDGSFEIGNLLVIVFVSYFGSKLHRPKLIGIGCFIMGIGGVLTALPHFFMGYYRYSKETNINSSENSTSTLSTCLINQILSLNRASPEIVGKGCLKESGSYMWIYVFMGNMLRGIGETPIVPLGLSYIDDFAKEGHSSLYLGILNAIAMIGPIIGFTLGSLFSKMYVDIGYVDLSTIRITPTDSRWVGAWWLNFLVSGLFSIISSIPFFFLPQTPNKPQKERKASLSLHVLETNDEKDQTANLTNQGKNITKNVTGFFQSFKSILTNPLYVMFVLLTLLQVSSYIGAFTYVFKYVEQQYGQPSSKANILLGVITIPIFASGMFLGGYIIKKFKLNTVGIAKFSCFTAVMSLSFYLLYFFILCENKSVAGLTMTYDGNNPVTSHRDVPLSYCNSDCNCDESQWEPVCGNNGITYISPCLAGCKSSSGNKKPIVFYNCSCLEVTGLQNRNYSAHLGECPRDDACTRKFYFFVAIQVLNLFFSALGGTSHVMLIVKIVQPELKSLALGFHSMVIRALGGILAPIYFGALIDTTCIKWSTNNCGTRGSCRTYNSTSFSRVYLGLSSMLRVSSLVLYIILIYAMKKKYQEKDINASENGSVMDEANLESLNKNKHFVPSAGADSETHC
Km [15]: 38 ± 5 µM
